In ChEMBL document CHEMBL1157589, “Antifungal 3,5-disubstituted furanones: From 5-acyloxymethyl to 5-alkylidene derivatives” (Bioorg Med Chem, 2010):
In brackets after ≈: the same amount, converted by molar mass.

How the values were obtained:
[1] = test system: Trichophyton mentagrophytes; assay: Antifungal activity against Trichophyton mentagrophytes 445 after 120 hrs by microdilution method; assay type: functional; settings: Trichophyton mentagrophytes, 445, 120 h
How it was run: (§1)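 Dermatophyte held on Sabouraud dextrose agar. M27-A microdilution in MOPS-buffered (0.165 M, pH 7.0) RPMI 1640 with L-glutamine. DMSO ≤2% final; twofold dilutions 500–0.48. Inoculum 5 × 10³ ± 0.2 cfu mL⁻¹ final. Incubated at 35 °C; MIC read visually at 72 and 120 h as 80% inhibition of control growth; determined twice in duplicate.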

[2] = test system: Trichophyton mentagrophytes; assay: Antifungal activity against Trichophyton mentagrophytes 445 after 72 hrs by microdilution method; assay type: functional; settings: Trichophyton mentagrophytes, 445, 72 h; how it was run: as §1
Candida albicans [3] = assay: Antifungal activity against Candida albicans ATCC 90028 after 24 hrs by microdilution method; assay type: functional; settings: ATCC 90028, 24 h
How it was run: (§2)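 Yeasts held on Sabouraud dextrose agar. MIC by NCCLS M27-A broth microdilution in RPMI 1640 with L-glutamine, buffered with 0.165 M MOPS to pH 7.0. Compounds in DMSO (≤2% final), twofold dilutions 500–0.48. Final inoculum 5 × 10³ ± 0.2 cfu mL⁻¹. Incubated at 35 °C; absorbance at 540 nm read at 24 and 48 h. MIC is 80% growth inhibition versus control; run twice in duplicate.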

Trichosporon beigelii [4] = assay: Antifungal activity against Trichosporon beigelii 1188 after 48 hrs by microdilution method; assay type: functional; settings: Trichosporon beigelii, 1188, 48 h; how it was run: as §2
Aspergillus fumigatus [5] = assay: Antifungal activity against Aspergillus fumigatus 231 after 48 hrs by microdilution method; assay type: functional; settings: Aspergillus fumigatus, 231, 48 h
How it was run: (§3)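 Filamentous strains held on Sabouraud dextrose agar. NCCLS M27-A broth microdilution in RPMI 1640 with L-glutamine and 0.165 M MOPS, pH 7.0. DMSO diluent ≤2% final; twofold dilutions 500–0.48. Inoculum 5 × 10³ ± 0.2 cfu mL⁻¹ final.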

Candida albicans [6] = assay: Antifungal activity against Candida albicans ATCC 90028 after 48 hrs by microdilution method; assay type: functional; settings: ATCC 90028, 48 h; how it was run: as §2
CCRF-CEM = assay: Cytostatic activity against human CCRF-CEM cells after 72 hrs by XTT assay; assay type: functional, cell-based; settings: ccrf-cem
How it was run: (§4)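 Leukemia cells (L1210 ATCC CCL 219, CCRF-CEM ATCC CCL 119, HL-60 ATCC CCL 240) grown in 24-well plates in RPMI 1640 with fetal calf serum. Growth assessed 72 h after drug addition. Viability measured by XTT spectrophotometric assay; potency given as IC50.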

Nakaseomyces glabratus [7] = assay: Antifungal activity against Candida glabrata 20/I after 24 hrs by microdilution method; assay type: functional; how it was run: as §2
HeLa S3 = assay: Cytostatic activity against human HeLaS3 cells after 48 hrs by XTT assay; settings: hela s3
Trichosporon beigelii [8] = assay: Antifungal activity against Trichosporon beigelii 1188 after 24 hrs by microdilution method; assay type: functional; settings: Trichosporon beigelii, 1188, 24 h; how it was run: as §2
Candida parapsilosis [9] = assay: Antifungal activity against Candida parapsilosis ATCC 22019 after 48 hrs by microdilution method; assay type: functional; settings: Lodderomyces parapsilosis, ATCC 22019, 48 h; how it was run: as §2
Lichtheimia corymbifera [10] = assay: Antifungal activity against Absidia corymbifera 272 after 24 hrs by microdilution method; assay type: functional; settings: Lichtheimia corymbifera, 272, 24 h; how it was run: as §3
Candida tropicalis [11] = assay: Antifungal activity against Candida tropicalis 156 after 24 hrs by microdilution method; assay type: functional; settings: Candida tropicalis, 156, 24 h; how it was run: as §2
Pichia kudriavzevii [12] = assay: Antifungal activity against Candida krusei ATCC 6258 after 24 hrs by microdilution method; assay type: functional; settings: ATCC 6258, 24 h; how it was run: as §2
Pichia kudriavzevii [13] = assay: Antifungal activity against Candida krusei E28 after 24 hrs by microdilution method; assay type: functional; settings: E28, 24 h; how it was run: as §2
HL-60 = assay: Cytostatic activity against human HL60 cells after 72 hrs by XTT assay; assay type: functional, cell-based; settings: hl-60; how it was run: as §4
Candida tropicalis [14] = assay: Antifungal activity against Candida tropicalis 156 after 48 hrs by microdilution method; assay type: functional; settings: Candida tropicalis, 156, 48 h; how it was run: as §2
Aspergillus fumigatus [15] = assay: Antifungal activity against Aspergillus fumigatus 231 after 24 hrs by microdilution method; assay type: functional; settings: Aspergillus fumigatus, 231, 24 h; how it was run: as §3
Pichia kudriavzevii [16] = assay: Antifungal activity against Candida krusei E28 after 48 hrs by microdilution method; assay type: functional; settings: E28, 48 h; how it was run: as §2
Nakaseomyces glabratus [17] = assay: Antifungal activity against Candida glabrata 20/I after 48 hrs by microdilution method; assay type: functional; how it was run: as §2
Clavispora lusitaniae [18] = assay: Antifungal activity against Candida lusitaniae 2446/I after 24 hrs by microdilution method; assay type: functional; how it was run: as §2
Lichtheimia corymbifera [19] = assay: Antifungal activity against Absidia corymbifera 272 after 48 hrs by microdilution method; assay type: functional; settings: Lichtheimia corymbifera, 272, 48 h; how it was run: as §3
L1210 = assay: Cytostatic activity against mouse L1210 cells after 72 hrs by XTT assay; assay type: functional, cell-based; settings: l1210; how it was run: as §4
Candida parapsilosis [20] = assay: Antifungal activity against Candida parapsilosis ATCC 22019 after 24 hrs by microdilution method; assay type: functional; settings: Lodderomyces parapsilosis, ATCC 22019, 24 h; how it was run: as §2
Candida albicans [21] = assay: Antifungal activity against Candida albicans ATCC 44859 after 48 hrs by microdilution method; assay type: functional; settings: ATCC 44859, 48 h; how it was run: as §2
Pichia kudriavzevii [22] = assay: Antifungal activity against Candida krusei ATCC 6258 after 48 hrs by microdilution method; assay type: functional; settings: ATCC 6258, 48 h; how it was run: as §2
Candida albicans [23] = assay: Antifungal activity against Candida albicans ATCC 44859 after 24 hrs by microdilution method; assay type: functional; settings: ATCC 44859, 24 h; how it was run: as §2
Clavispora lusitaniae [24] = assay: Antifungal activity against Candida lusitaniae 2446/I after 48 hrs by microdilution method; assay type: functional; how it was run: as §2

Row | SMILES | MIC80 [1] | MIC80 [2] | MIC80 (Candida albicans [3]) | MIC80 (Trichosporon beigelii [4]) | MIC80 (Aspergillus fumigatus [5]) | MIC80 (Candida albicans [6]) | IC50 (CCRF-CEM) | MIC80 (Nakaseomyces glabratus [7]) | IC50 (HeLa S3) | MIC80 (Trichosporon beigelii [8]) | MIC80 (Candida parapsilosis [9]) | MIC80 (Lichtheimia corymbifera [10]) | MIC80 (Candida tropicalis [11]) | MIC80 (Pichia kudriavzevii [12]) | MIC80 (Pichia kudriavzevii [13]) | IC50 (HL-60) | MIC80 (Candida tropicalis [14]) | MIC80 (Aspergillus fumigatus [15]) | MIC80 (Pichia kudriavzevii [16]) | MIC80 (Nakaseomyces glabratus [17]) | other results
1 | COC(=O)/C=C1\C=C(c2ccc(Br)cc2)C(=O)O1 | > 125 µM | > 125 µM | > 125 µM | > 125 µM | > 125 µM | > 125 µM | Not Active | > 125 µM | Not Active | > 125 µM | > 125 µM | > 125 µM | > 125 µM | > 125 µM | > 125 µM | Not Active | > 125 µM | > 125 µM | > 125 µM | > 125 µM | MIC80 (Clavispora lusitaniae [18]): > 125 µM; MIC80 (Lichtheimia corymbifera [19]): > 125 µM; IC50 (L1210): Not Active; MIC80 (Candida parapsilosis [20]): > 125 µM; MIC80 (Candida albicans [21]): > 125 µM; MIC80 (Pichia kudriavzevii [22]): > 125 µM; MIC80 (Candida albicans [23]): > 125 µM; MIC80 (Clavispora lusitaniae [24]): > 125 µM
2 | O=C1O/C(=C\CCO)C=C1c1ccc(Br)cc1 | 31.2 µM (≈ 9.22 µg/mL) | 31.2 µM (≈ 9.22 µg/mL) | 125 µM (≈ 36.9 µg/mL) | 125 µM (≈ 36.9 µg/mL) | 250 µM (≈ 73.8 µg/mL) | 250 µM (≈ 73.8 µg/mL) | Not Active | 62.5 µM (≈ 18.4 µg/mL) | Not Active | 125 µM (≈ 36.9 µg/mL) | 125 µM (≈ 36.9 µg/mL) | 62.5 µM (≈ 18.4 µg/mL) | 125 µM (≈ 36.9 µg/mL) | 125 µM (≈ 36.9 µg/mL) | 250 µM (≈ 73.8 µg/mL) | Not Active | 250 µM (≈ 73.8 µg/mL) | 125 µM (≈ 36.9 µg/mL) | 250 µM (≈ 73.8 µg/mL) | 250 µM (≈ 73.8 µg/mL) | MIC80 (Clavispora lusitaniae [18]): 125 µM (≈ 36.9 µg/mL); MIC80 (Lichtheimia corymbifera [19]): 62.5 µM (≈ 18.4 µg/mL); IC50 (L1210): Not Active; MIC80 (Candida parapsilosis [20]): 125 µM (≈ 36.9 µg/mL); MIC80 (Candida albicans [21]): 125 µM (≈ 36.9 µg/mL); MIC80 (Pichia kudriavzevii [22]): 250 µM (≈ 73.8 µg/mL); MIC80 (Candida albicans [23]): 62.5 µM (≈ 18.4 µg/mL); MIC80 (Clavispora lusitaniae [24]): 250 µM (≈ 73.8 µg/mL)
3 | O=C1O/C(=C\c2ccccc2)C=C1c1ccc(Br)cc1 | > 125 µM | > 125 µM | > 125 µM | > 125 µM | > 125 µM | > 125 µM | Not Active | > 125 µM | Not Active | > 125 µM | > 125 µM | > 125 µM | > 125 µM | > 125 µM | > 125 µM | Not Active | > 125 µM | > 125 µM | > 125 µM | > 125 µM | MIC80 (Clavispora lusitaniae [18]): > 125 µM; MIC80 (Lichtheimia corymbifera [19]): > 125 µM; IC50 (L1210): Not Active; MIC80 (Candida parapsilosis [20]): > 125 µM; MIC80 (Candida albicans [21]): > 125 µM; MIC80 (Pichia kudriavzevii [22]): > 125 µM; MIC80 (Candida albicans [23]): > 125 µM; MIC80 (Clavispora lusitaniae [24]): > 125 µM
4 | C/C=C1/C=C(c2ccc(Br)cc2)C(=O)O1 | 31.2 µM (≈ 8.28 µg/mL) | 31.2 µM (≈ 8.28 µg/mL) | > 500 µM | > 500 µM | > 500 µM | > 500 µM | Not Active | > 500 µM | Not Active | > 500 µM | > 500 µM | > 500 µM | > 500 µM | > 500 µM | > 500 µM | Not Active | > 500 µM | > 500 µM | > 500 µM | > 500 µM | MIC80 (Clavispora lusitaniae [18]): > 500 µM; MIC80 (Lichtheimia corymbifera [19]): > 500 µM; IC50 (L1210): Not Active; MIC80 (Candida parapsilosis [20]): > 500 µM; MIC80 (Candida albicans [21]): > 500 µM; MIC80 (Pichia kudriavzevii [22]): > 500 µM; MIC80 (Candida albicans [23]): 250 µM (≈ 66.3 µg/mL); MIC80 (Clavispora lusitaniae [24]): > 500 µM
